UPR CHOP act = apoptotic UPR (CHOP) activation. CHO-CHOP luciferase reporter, luminescence; percent of tunicamycin response over DMSO baseline. activation, % at 10 µM. 0.34% of 330,000 active. AID 449763;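 active = at 10 µM dose, activation of 40% or more, normalized to positive control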
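assay system = CHO CHOP reporter cells | amount = 500 CHO-CHOP cells per well | buffer or medium = F12 with 10% FBS | incubation = 16-18 h cell attachment, then 6 h compound exposure, 37 °C | detection = luminescence read with Steady-Glo | read-out = percent activation relative to tunicamycin control | controls = tunicamycin high control, DMSO low control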
UPR XBP1 act = activators of adaptive arm of unfolded protein response (XBP1) | AID 463104 | 0.33% of 330,000 active | CHO-XBP1 luciferase reporter, IRE1-XBP1 UPR activation, luminescence; percent of tunicamycin response, DMSO as zero | activation, % at 20 µM;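 active = versus positive control, 20 µM dose yields 30% or more activation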
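Material – CHO cell line with stable XBP1 luciferase reporter · Buffer or medium – F12 plus 10% FBS · Compound – single point, 20 µM final compound, 1% DMSO · Schedule – 16-18 h cell attachment at 37 °C, then 6 h compound exposure · Signal – Steady-Glo luminescence read · Benchmarks – high control tunicamycin 10 µg/mL final, low control DMSO vehicle only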
hiPSC survival = enhancers of human iPSC single-cell survival; hiPSC single-cell survival, ATPlite luminescence; 100% = ROCK inhibitor wells, 0% = DMSO; 0.044% of 360,000 active; survival enhancement, % at 20 µM; in the data active = survival enhancement above about 18%;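 note: cells exposed to compounds for 16 hours before the ATP read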
H9c2 protect = modulators protecting cardiomyocytes from myocardial damage. H9c2 cardiomyocytes, H2O2 injury protection, ATPLite, 2 h. protection from H2O2 cell death, % at 20 µM. 0.63% of 360,000 active;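 active = compounds giving at least 50% protection of heart cells from peroxide-induced death in the single-dose screen, raw or plate-pattern-corrected value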
CHOP inh = inhibitors of CHOP induction in ER stress response; CHO-K1 CHOP-promoter luciferase, tunicamycin-induced, 15-18 h; inhibition, % at 10 µM; 3.8% of 220,000 active; AID 2732;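 active = compounds that reduced the stress-induced luciferase reporter signal by more than about 70% of percent inhibition, limit read from the data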
UPR XBP1 confirm = confirmation of adaptive unfolded protein response (XBP1) activators. shares compounds with UPR XBP1 act. CHO-XBP1 IRE1-XBP1 luciferase reporter, luminescence. activation, % at 20 µM. 63% of 1,000 active. AID 485299;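 active = reporter signal at least 30% of the positive control's activation in two or more of four replicate wells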
Numbers stand for hits; n = inactive; x = no result shown. The full list was thinned out, with hits kept by preference.

SMILES	UPR CHOP act	UPR XBP1 act	hiPSC survival	H9c2 protect	CHOP inh	UPR XBP1 confirm
COc1ccc(CNC(=O)C[C@H]2C[C@H](C(=O)N3CCOCC3)[C@@]3(CCC4CCCC4)c4[nH]c5cc(CCC(=O)N(C)C)ccc5c4CCN3C2=O)cc1OC	n	n	n	n	x	x
COc1ccc(Cl)cc1Nc1nc2ccc(C)cc2n2cnnc12	n	54.0	n	n	x	n
CCC(C)(C)C1CCC2(CC1)NC(=O)N(CC(=O)N1CCN(S(=O)(=O)c3cc(C)ccc3C)CC1)C2=O (stereo not given)	n	81	n	n	x	107
CCC[C@H](CN[C@@H](CNC)[C@H](C)CC)NCCc1cc(C(F)(F)F)cc(C(F)(F)F)c1	n	52	n	n	x	n
N#CCn1c(Cc2ccccc2)nc2ccccc2c1=O	n	32	n	n	x	n
CCOC(=O)c1nnc(-c2ccc(C)cc2)nc1Sc1cccc(Cl)c1	n	48	n	n	n	46
COC(=O)C1=C(C)N(Cc2ccccc2)C(=NCc2ccccc2)N[C@H]1c1cccc(C(F)(F)F)c1	n	30	n	n	x	n
COc1ccccc1C(=O)NNC(=O)CCC(=O)NCc1ccccc1	n	n	n	n	x	x
O=C(NCc1ccccc1)OC1CC2CC1[C@H]1CCCCN1C2=O (stereo not given in full)	x	x	n	x	x	x
Cc1ccc(-n2c(C)nc3c(cnn3-c3ccc(F)cc3)c2=O)cc1C	n	n	n	n	n	x
O=C(CCN1C(=O)C2CC=CCC2C1=O)Nc1nc(-c2ccc(F)c(F)c2)cs1 (stereo not given)	n	n	n	n	x	x
Cc1ccc(Cn2cnc3sc4c(c3c2=O)CCC4)c(C)c1	n	31	n	n	77	n
CCOc1ccc(-c2nnc3ccc(SCC(=O)Nc4nc5ccc(C)cc5s4)nn23)cc1	n	n	n	n	n	x
COc1ccc(Cl)cc1/C=C/c1ccc2cccc(O)c2n1	n	n	n	n	x	x
COC(=O)c1[nH]c2cc(OC)c(OC)cc2c1/C=N/Nc1ccccc1	n	36	n	75	x	n
O=C1NC(Cc2ccccc2)c2nc3ccc(F)cc3c(=O)n2-c2cc3ccccc3cc21 (stereo not given)	x	x	n	n	x	x
COc1ccc(-c2c(-c3cc(OC)cc(OC)c3)n(C)c3ccc(-c4cnc(N)nc4)cc23)cc1	n	189	n	n	x	132
S=c1[nH]nc(-c2ccncc2)n1/N=C/C=C/c1ccccc1	n	n	n	n	n	x
COC(=O)[C@]12CCCCC=C1N(Cc1ccccc1)C(=O)[C@H](CC(=O)NCCCCc1ccccc1)C2	x	x	n	x	x	x
CSc1n[nH]c2nc3c(c(=O)n12)C1(CCCC1)Cc1ccccc1-3	n	n	n	n	n	x
Cc1nc2sc(C(=O)Nc3ccccc3)c(N)c2c(C)c1[N+](=O)[O-]	n	91	n	n	n	n
CCOC(=O)c1cnc2c(cnn2CC)c1NN=C(C)C	x	x	x	x	n	x
O=C(N/N=C/C(Br)=C\c1ccccc1)c1n[nH]c2c1CCC2	n	35	n	n	x	36
COc1ccc(CCNc2ccc(C(CC(N)=O)NC(=O)Cc3cccc4ccccc34)cc2[N+](=O)[O-])cc1 (stereo not given)	n	n	n	n	n	x
CCOC(=O)c1nnc(-c2ccccc2)nc1Sc1ccccc1Cl	n	38	n	n	n	68
SMILES	UPR CHOP act	UPR XBP1 act	hiPSC survival	H9c2 protect	CHOP inh	UPR XBP1 confirm
COc1ccc(C(O)c2ncc(-c3ccccc3Cl)[nH]2)cc1F (stereo not given)	x	x	n	n	x	x
COc1cccc(/C=N/NC(=O)CSc2cccc3cccnc23)c1	n	32	n	n	n	n
O=C(Nc1nc2ccc(Cl)cc2s1)c1ccc(N2CCCCC2)c([N+](=O)[O-])c1	n	33	n	n	n	83
COc1ccccc1/C=N\NC(=O)c1ccc(COc2ccc(C)c(C)c2)o1	n	41	n	n	x	n
Cc1cc(C)cc(-n2nnnc2SCC(=O)Nc2nc(-c3ccc(Cl)cc3)cs2)c1	n	34	n	n	76	n
Cc1nn(C)c(C)c1/C=C(\C#N)S(=O)(=O)c1ccc(F)cc1	x	x	n	n	x	x
COc1ccc(CCC2(C)NC(=O)N(C(C)C(=O)Nc3ccccc3F)C2=O)cc1 (stereo not given)	n	n	n	n	x	x
Cc1ccccc1OCc1nc(-c2ccc(NC(=O)c3ccc4c(c3)OCO4)cc2)no1	n	69.1	n	n	73.8	44.4
COc1ccc(-c2cc(-c3c(O)c(OC)c4occc4c3OC)[nH]n2)cc1OC	n	n	n	n	n	x
CCOc1ccc(Cn2c3ccc(OC)cc3c3nc4ccccc4nc32)cc1OC	n	118	n	n	88	106
CCOc1ccc2nc(NCCNC(=S)NCCCN(C)C)c(C#N)cc2c1	n	n	n	n	n	x
COc1cc(NC(=O)Cn2c([N+](=O)[O-])cnc2C)c(OC)cc1Cl	n	n	n	n	x	x
CC(C)C[C@H]1CNC(=O)C(=O)N1C[C@@H]1CCCN1C[C@H](Cc1ccccc1)N1C[C@H](Cc2ccccc2)N(CCc2ccccc2)C(=O)C1=O	x	x	n	x	x	x
COC(=O)/C=c1/s/c(=C(/C#N)C(=O)NCc2ccccc2)n(-c2ccccc2)c1=O	n	n	n	n	n	x
Cc1ccc(CNC(=O)c2ccc3c(=O)n4c(-c5ccc(C)cc5)csc4nc3c2)cc1	n	46.3	n	n	79.1	120.0
O=[N+]([O-])c1ccccc1/C=C/C=N/n1c(-c2ccccc2)n[nH]c1=S	n	n	n	n	n	x
CCCCCCCCCCOC(=O)Cn1c(COc2ccc(Cl)cc2)[n+](C)c2ccccc21	n	36	n	n	x	36
O=C1NC(=Nc2ccc(O)cc2)S/C1=C\C=C\c1ccco1	n	31	n	n	n	n
CC(C)c1ccc(C2C3=C(COC3=O)Nc3cc4c(cc32)OCO4)cc1 (stereo not given)	n	43	n	n	n	93
CCCCCCCCCCOC(=O)Cn1c(COc2ccccc2)[n+](C)c2ccccc21	n	72	n	n	x	n
COc1ccccc1Nc1nc(-c2sc(N)nc2C)cs1	n	n	n	n	x	x
CN(Cc1ccccc1)C(=O)c1ccc(NC(=O)Cc2cccc(NC(=O)C3CCCN(C(=O)C4CCC4)C3)c2)cc1 (stereo not given)	n	n	n	n	x	x
CCCCCCCCCCOC(=O)Cn1c(COc2ccccc2C)[n+](C)c2ccccc21	n	60	n	n	x	72
Cc1ccc(NC(=O)C(OC(=O)c2ccccc2Cl)c2ccccc2)cc1Cl (stereo not given)	n	n	n	n	n	x

Screens from PubChem.
